Data: ChEMBL document CHEMBL1136006, “New PET imaging agent for the serotonin transporter: [(18)F]ACF (2-[(2-amino-4-chloro-5-fluorophenyl)thio]-N,N-dimethyl-benzenmethanamine)” (J Med Chem, 2002)

How the values were obtained:
[1] = organism: Rattus norvegicus; test: Organ distribution of [18F]-ACF radiolabeled compound in rat muscle after 240 min; assay type: ADME, organism-based, Muscle tissue; settings: in vivo, 4 h
Procedure, shortened: (§1)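 Under ether anesthesia, 30 μCi no-carrier-added tracer in 0.2 mL saline injected into the femoral vein. Rats killed by cardiac excision at the stated time. Organs were removed, weighed and counted; % dose/organ was calculated against counts of a 1% initial-dose standard. Three rats per time, average ± SD.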

[2] = organism: Rattus norvegicus; test: Ratio of regional brain distribution of [18F]-ACF radiolabeled compound in rat hippocampus to that of cerebellum after 240 min; assay type: ADME, organism-based; settings: in vivo, 4 h
Procedure, shortened: (§2)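 Rats, three per time point, given 30 μCi tracer in 0.2 mL saline into femoral vein under ether anesthesia; killed at 2, 30, 60, 120 or 240 min. Cortex, striatum, hippocampus, cerebellum, hypothalamus and rest of brain dissected, weighed, counted; % dose/g against diluted initial dose, then each region divided by cerebellum. Average of three rats ± SD.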

[3] = organism: Rattus norvegicus; test: Regional brain distribution of [18F]-ACF radiolabeled compound in rat hypothalamus after 2 min; assay type: ADME, organism-based; settings: in vivo
Procedure, shortened: (§3)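 Rats (three per group) under ether anesthesia got 30 μCi tracer in 0.2 mL saline into the femoral vein and were killed by cardiac excision at the stated time. Cortex, striatum, hippocampus, cerebellum, hypothalamus and the rest of brain were dissected, weighed and gamma counted. %dose/g was taken against counts of a diluted initial dose. Regional ratios are each region's %dose/g over cerebellum's. Mean ± SD.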

[4] = tested on: Rattus norvegicus; test: Effect of pretreatment with methylphenidate with a dose of 2 mg/kg (i.v.) on specific binding of [18F]ACF in rat brain cortex; assay type: ADME, organism-based; parameters: dose 2 mg/kg, route intravenous; settings: in vivo, iv
Procedure, shortened: (§4)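 Rats pretreated iv with drug (2 mg/kg) or saline 5 min before iv [18F]ACF (50 μCi). Sacrificed 1 h after tracer. Brain regions were dissected, weighed and counted, and % dose/g was calculated against a diluted initial dose. Drug-treated rats were compared with saline controls by ANOVA/Dunnett's test (p<0.05). Three rats per point, average ± SD.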

[5] = organism: Rattus norvegicus; test: Organ distribution of [18F]-ACF radiolabeled compound in rat skin after 30 min; assay type: ADME, organism-based; settings: in vivo, 0.5 h; procedure, shortened: as §1
[6] = organism: Rattus norvegicus; test: Regional brain distribution of [18F]ACF radiolabeled compound in rat hippocampus after 2 min; assay type: ADME, organism-based; settings: in vivo; procedure, shortened: as §3
[7] = tested on: Rattus norvegicus; test: Ratio of effect of pretreatment with (+)-McN5652 with a dose of 2 mg/kg (i.v.) on specific binding of [18F]ACF in rat brain striatum to that of cerebellum; assay type: ADME, organism-based; parameters: dose 2 mg/kg, route intravenous; settings: in vivo, iv
Procedure, shortened: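 Rats (three per point) pretreated iv with competing drug at 2 mg/kg or saline (control) 5 min before iv [18F]ACF (50 μCi). At 1 h post tracer, brain regions (cortex, striatum, hippocampus, cerebellum, hypothalamus, remainder) dissected, weighed, counted as % dose/g and expressed as ratio to cerebellum. Average ± SD; ANOVA with Dunnett's test vs saline controls, p < 0.05.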

[8] = tested on: Rattus norvegicus; test: Effect of pretreatment with (+)-McN5652 with a dose of 2 mg/kg (i.v.) on specific binding of [18F]ACF in rat brain striatum; assay type: ADME, organism-based; parameters: dose 2 mg/kg, route intravenous; settings: in vivo, iv; procedure, shortened: as §4
[9] = tested on: Rattus norvegicus; test: Effect of pretreatment with […] with a dose of 2 mg/kg (i.v.) on specific binding of [18F]ACF in rat brain blood; assay type: ADME, organism-based; parameters: dose 2 mg/kg, route intravenous; settings: in vivo, iv; procedure, shortened: as §4
[10] = organism: Rattus norvegicus; test: Organ distribution of [18F]ACF radiolabeled compound in rat blood after 240 min; assay type: ADME, organism-based; settings: in vivo, 4 h
Procedure, shortened: (§5)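 Rats, three per time point, under ether anesthesia; 30 μCi tracer in 0.2 mL saline injected into femoral vein. Sacrificed by cardiac excision under ether at 2, 30, 60, 120 or 240 min. Organs removed, weighed and counted; % dose/organ calculated against counts of 1% of initial dose counted at the same time. Average of three rats ± SD.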

[11] = tested on: Rattus norvegicus; test: Effect of pretreatment with methylphenidate with a dose of 2 mg/kg (i.v.) on specific binding of [18F]-ACF in rat brain remainder; assay type: ADME, organism-based; parameters: dose 2 mg/kg, route intravenous; settings: in vivo, iv; procedure, shortened: as §4
[12] = organism: Rattus norvegicus; test: Regional brain distribution of [18F]ACF radiolabeled compound in rat remainder (rest of brain) after 120 min; assay type: ADME, organism-based; settings: in vivo, 2 h; procedure, shortened: as §3
[13] = organism: Rattus norvegicus; test: Regional brain distribution of [18F]ACF radiolabeled compound in rat hippocampus after 60 min; assay type: ADME, organism-based; settings: in vivo, 1 h; procedure, shortened: as §3
[14] = organism: Rattus norvegicus; test: Regional brain distribution of [18F]ACF radiolabeled compound in rat hypothalamus after 30 min; assay type: ADME, organism-based; settings: in vivo, 0.5 h; procedure, shortened: as §3
[15] = organism: Rattus norvegicus; test: Ratio of regional brain distribution of [18F]-ACF radiolabeled compound in rat remainder to that of cerebellum after 2 min; assay type: ADME, organism-based; settings: in vivo; procedure, shortened: as §3
[16] = organism: Rattus norvegicus; test: Ratio of regional brain distribution of [18F]-ACF radiolabeled compound in rat cortex to that of cerebellum after 240 min; assay type: ADME, organism-based; settings: in vivo, 4 h; procedure, shortened: as §2
[17] = organism: Rattus norvegicus; test: Regional brain distribution of [18F]-ACF radiolabeled compound in rat cerebellum after 2 min; assay type: ADME, organism-based; settings: in vivo; procedure, shortened: as §3
[18] = organism: Rattus norvegicus; test: Organ distribution of [18F]-ACF radiolabeled compound in rat bone after 30 min; assay type: ADME, organism-based, Bone element; settings: in vivo, 0.5 h; procedure, shortened: as §1
[19] = organism: Rattus norvegicus; test: Ratio of regional brain distribution of [18F]-ACF radiolabeled compound in rat remainder to that of cerebellum after 30 min; assay type: ADME, organism-based; settings: in vivo, 0.5 h; procedure, shortened: as §3
[20] = organism: Rattus norvegicus; test: Regional brain distribution of [18F]ACF radiolabeled compound in rat cortex after 120 min; assay type: ADME, organism-based; settings: in vivo, 2 h; procedure, shortened: as §3
[21] = organism: Rattus norvegicus; test: Organ distribution of [18F]-ACF radiolabeled compound in rat skin after 120 min; assay type: ADME, organism-based; settings: in vivo, 2 h; procedure, shortened: as §1
[22] = organism: Rattus norvegicus; test: Organ distribution of [18F]-ACF radiolabeled compound in rat muscle after 30 min; assay type: ADME, organism-based, Muscle tissue; settings: in vivo, 0.5 h; procedure, shortened: as §1
[23] = organism: Rattus norvegicus; test: Ratio of regional brain distribution of [18F]-ACF radiolabeled compound in rat hippocampus to that of cerebellum after 30 min; assay type: ADME, organism-based; settings: in vivo, 0.5 h; procedure, shortened: as §2
[24] = organism: Rattus norvegicus; test: Ratio of regional brain distribution of [18F]ACF radiolabeled compound in rat cortex to that of cerebellum after 2 min; assay type: ADME, organism-based; settings: in vivo; procedure, shortened: as §3
[25] = organism: Rattus norvegicus; test: Organ distribution of [18F]-ACF radiolabeled compound in rat lung after 240 min; assay type: ADME, organism-based; settings: in vivo, 4 h; procedure, shortened: as §1
[26] = organism: Rattus norvegicus; test: Organ distribution of [18F]-ACF radiolabeled compound in rat skin after 60 min; assay type: ADME, organism-based; settings: in vivo, 1 h; procedure, shortened: as §1
[27] = organism: Rattus norvegicus; test: Ratio of regional brain distribution of [18F]ACF radiolabeled compound in rat hypothalamus to that of cerebellum after 240 min; assay type: ADME, organism-based; settings: in vivo, 4 h; procedure, shortened: as §3
[28] = organism: Rattus norvegicus; test: Regional brain distribution of [18F]ACF radiolabeled compound in rat striatum after 30 min; assay type: ADME, organism-based; settings: in vivo, 0.5 h
Procedure, shortened: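 Rats, three per group, under ether anaesthesia, given 30 μCi no-carrier-added tracer in 0.2 mL saline into the femoral vein. They were killed at the stated time by cardiac excision under ether. Striatum and other brain regions were dissected, weighed and counted. %dose/g was calculated against counts of 1% of the injected dose, as mean ± SD of three rats.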

[29] = organism: Rattus norvegicus; test: Organ distribution of [18F]ACF radiolabeled compound in rat kidney after 2 min; assay type: ADME, organism-based; settings: in vivo; procedure, shortened: as §5
[30] = tested on: Rattus norvegicus; test: Effect of pretreatment with (+)-McN5652 with a dose of 2 mg/kg (i.v.) on specific binding of [18F]ACF in rat brain hypothalamus; assay type: ADME, organism-based; parameters: dose 2 mg/kg, route intravenous; settings: in vivo, iv; procedure, shortened: as §4
[31] = organism: Rattus norvegicus; test: Ratio of regional brain distribution of [18F]ACF radiolabeled compound in rat striatum to that of cerebellum after 30 min; assay type: ADME, organism-based; settings: in vivo, 0.5 h; procedure, shortened: as §3
[32] = organism: Rattus norvegicus; test: Ratio of regional brain distribution of [18F]ACF radiolabeled compound in rat cortex to that of cerebellum after 60 min; assay type: ADME, organism-based; settings: in vivo, 1 h; procedure, shortened: as §3
[33] = tested on: Rattus norvegicus; test: Effect of pretreatment with (+)-McN5652 with a dose of 2 mg/kg (i.v.) on specific binding of [18F]ACF in rat brain remainder; dose/g; assay type: ADME, organism-based; parameters: dose 2 mg/kg, route intravenous; settings: in vivo, iv; procedure, shortened: as §4
[34] = organism: Rattus norvegicus; test: Ratio of regional brain distribution of [18F]-ACF radiolabeled compound in rat cortex to that of cerebellum after 120 min; assay type: ADME, organism-based; settings: in vivo, 2 h; procedure, shortened: as §2

Question: What does the source list for CN(C)Cc1ccccc1Sc1cc(F)c(Cl)cc1N?
Answer: Dose/g [1]: 2.08 % dose/organ; Ratio [2]: 1.99; Dose/g [3]: 1.76%; Dose/g [4]: 0.35%; Dose/g [5]: 6.51 % dose/organ; Dose/g [6]: 1.6%; Ratio [7]: 1.48; Dose/g [8]: 0.25%; Dose/g [9]: 0.26%; Dose/g [10]: 2.33 % dose/organ; Dose/g [11]: 0.38%; Dose/g [12]: 0.12%; Dose/g [13]: 0.45%; Dose/g [14]: 0.85%; Ratio [15]: 1.32; Ratio [16]: 1.52; Dose/g [17]: 1.33%; Dose/g [18]: 0.04 % dose/organ; Ratio [19]: 1.8; Dose/g [20]: 0.09%; Dose/g [21]: 2.61 % dose/organ; Dose/g [22]: 10.7 % dose/organ; Ratio [23]: 1.89; Ratio [24]: 1.84; Dose/g [25]: 0.15 % dose/organ; Dose/g [26]: 5.97 % dose/organ; Ratio [27]: 2.37; Dose/g [28]: 0.76%; Dose/g [29]: 6.97 % dose/organ; Dose/g [30]: 0.24%; Ratio [31]: 2.06; Ratio [32]: 2.1; Dose/g [33]: 0.23%; Ratio [34]: 1.77
